# From ChEMBL document CHEMBL4038303, “Simultaneous Drug Targeting of the Promoter MYC G-Quadruplex and BCL2 i-Motif in Diffuse Large B-Cell Lymphoma Delays Tumor Growth” (J Med Chem, 2017)
# Active and inactive are the calls of the source. The rule behind the calls is not given here.
# How the values were obtained:
# Homo sapiens [1] = species on record: Homo sapiens; assay: Stabilization of BCL2 i-motif promoter DNA in MYC translocation-positive and BCL2 amplification-positive human U2932 cells assessed as potentiation of CPA-induced apoptosis by measuring increase in caspase-3 activity at 3 uM after 24 hrs in presence of NSC-338258 by AFC based fluorescence assay (reference value: 30%)
# Homo sapiens [2] = species on record: Homo sapiens; assay: Stabilization of BCL2 i-motif promoter DNA in BCL2 translocation-positive human SUDHL4 cells assessed as potentiation of CPA-induced apoptosis by measuring increase in caspase-3 activity at 3 uM after 24 hrs in presence of NSC-338258 by AFC based fluorescence assay (reference value: 30%)
# Homo sapiens [3] = species on record: Homo sapiens; assay: Binding affinity to BLC2 i-motif promoter DNA in human VAL BCL2 and MYC translocation-positive cells assessed as downregulation of BCL2 protein levels at 1 to 3 uM after 24 hrs by Western blot analysis
# Procedure, shortened: (§1)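 Cell lines treated 24 h with compound up to 3 μM, with untreated and DMSO-treated controls. Lysates (20 μg total protein) probed by Western blot for BCL2 or MYC with antibodies at 1:1000; actin as loading control. Blots representative of triplicate experiments.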
# Mus musculus [4] = assay: Reduction in Myc mRNA level in tumor of SCID mouse xenografted with human U2932 cells at 10 mg/kg, ip administered for 5 consecutive days cotreated with CPA and NSC-338258 by qPCR method; format: functional, organism-based
# Procedure, shortened: (§2)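 Tumors from U2932 xenograft SCID mice given ip treatment daily for 5 days were harvested. Total RNA was taken from the same tumor preparations used for protein lysates, and MYC or BCL2 mRNA was quantified by TaqMan qPCR normalized to TBP. Comparisons were made with diluent-treated mice or CPA-only mice.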
# Homo sapiens [5] = species on record: Homo sapiens; assay: Binding affinity to c-myc G-quadruplex DNA in BCL2 translocation-positive human SUDHL4 cells assessed as downregulation of MYC mRNA levels up to 3 uM after 24 hrs by qPCR method relative to control
# Procedure, shortened: (§3)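 DLBCL lines grown in RPMI with 10% FBS (SUDHL4 15% FBS) and penicillin/streptomycin. Cells exposed for 24 h to rising concentrations up to 3 μM; DMSO as vehicle control. Total RNA isolated, target mRNA measured by TaqMan real-time qPCR, normalized to TBP and expressed relative to untreated cells; triplicate experiments, two-tailed t test.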
# Homo sapiens [6] = species on record: Homo sapiens; assay: Binding affinity to BLC2 i-motif promoter DNA in MYC translocation-positive and BCL2 amplification-positive human U2932 cells assessed as downregulation of Bcl2 mRNA levels at 1 to 3 uM after 24 hrs by qPCR method relative to control; procedure, shortened: as §3
# U2932 [7] = assay: Potentiation of CPA-induced antitumor activity against human U2932 cells xenografted in SCID mouse assessed as tumor growth inhibition at 10 mg/kg, ip for 5 days cotreated with 7.5 mg/kg NSC-338258 measured on day 12 post first treatment (reference value: 67%); format: functional
# Procedure, shortened: (§4)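 U2932 DLBCL cells (10 × 10^6 in 100 μL sterile saline, viability >91%) injected subcutaneously into left flank of SCID mice (6−8 weeks, immunoglobulin ≤20 μg/mL). Mice pair-matched by tumor volume. Drugs given ip daily for 5 days, CPA 30 mg/kg; controls received all diluents. Tumor volume = a2 × b/2 (a smallest, b largest diameter); n = 5−8; Grubbs' test for outliers.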
# U2932 [8] = assay: Potentiation of CPA-induced antitumor activity against human U2932 cells xenografted in SCID mouse assessed as reduction in tumor burden AUC at 10 mg/kg, ip for 5 days cotreated with 5 to 7.5 mg/kg NSC-338258 measured on day 9 to 15 post first treatment; format: functional, organism-based; procedure, shortened: as §4
# HT = assay: Down regulation of BLC2 mRNA level in human HT cells up to 3 uM after 24 hrs by qPCR method; format: functional, cell-based; procedure, shortened: as §3
# Homo sapiens [9] = species on record: Homo sapiens; assay: Stabilization of BCL2 i-motif promoter DNA in BCL2 and MYC translocation-positive human VAL cells assessed as potentiation of CPA-induced cytotoxicity by measuring fold reduction in CPA IC50 at 2 to 3 uM after 96 hrs by MTS assay
# Procedure, shortened: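 MTS viability assay. 100 000 cells incubated 96 h with increasing CPA alone or with ligand (1−3 μM). Viability expressed relative to untreated cells. CPA IC50 fitted by Boltzmann sigmoidal equation with variable slope, and fold change in IC50 taken from the fitted values.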
# Mus musculus [10] = assay: Toxicity in scid mouse xenografted with human U2932 cells assessed as change in body weight at 10 mg/kg, ip administered for 5 consecutive days in presence of CPA and NSC-338258; format: organism-based; conditions: in vivo
# Procedure, shortened: (§5)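 SCID mice (6−8 weeks, female or male, serum immunoglobulin ≤20 μg/mL by ELISA) implanted subcutaneously in left flank with 10 × 10^6 U2932 cells in 100 μL saline; pair-matched by tumor volume; dosed ip daily for 5 days; controls received all compound diluents; tumor volume a2 × b/2; outliers by Grubbs' test; two-tailed t test with Šidák–Bonferroni correction.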
# Homo sapiens [11] = species on record: Homo sapiens; assay: Binding affinity to BLC2 i-motif promoter DNA in BCL2 translocation-positive human SUDHL4 cells assessed as downregulation of Bcl2 mRNA levels at 1 to 3 uM after 24 hrs by qPCR method; procedure, shortened: as §3
# U2932 [12] = assay: Potentiation of CPA-induced antitumor activity against human U2932 cells xenografted in SCID mouse assessed as tumor growth inhibition at 10 mg/kg, ip for 5 days cotreated with 7.5 mg/kg NSC-338258 measured on day 9 post first treatment (reference value: 50%); format: functional; procedure, shortened: as §4
# Homo sapiens [13] = species on record: Homo sapiens; assay: Binding affinity to c-myc G-quadruplex DNA in human HT cells assessed as downregulation of MYC protein levels up to 3 uM after 24 hrs by Western blot analysis; format: cell-based; procedure, shortened: as §1
# Homo sapiens [14] = species on record: Homo sapiens; assay: Binding affinity to BLC2 i-motif promoter DNA in BCL2 and MYC translocation-positive human VAL cells assessed as downregulation of Bcl2 mRNA levels at 1 to 3 uM after 24 hrs by qPCR method relative to control; procedure, shortened: as §3
# Homo sapiens [15] = species on record: Homo sapiens; assay: Binding affinity to BLC2 i-motif promoter DNA in human SUDHL4 BCL2 translocation-positive cells assessed as downregulation of BCL2 protein levels at 1 to 3 uM after 24 hrs by Western blot analysis; procedure, shortened: as §1
# Mus musculus [16] = assay: Reduction in Bcl2 mRNA level in tumor of SCID mouse xenografted with human U2932 cells at 10 mg/kg, ip administered for 5 consecutive days cotreated with CPA and NSC-338258 by qPCR method; format: functional, organism-based; procedure, shortened: as §2
# U2932 [17] = assay: Antitumor activity against human U2932 cells xenografted in SCID mouse assessed as reduction in tumor burden at 10 mg/kg, ip for 5 days cotreated with 5 to 7.5 mg/kg NSC-338258 measured on day 9 to 15 post first treatment
# Mus musculus [18] = assay: Toxicity in scid mouse xenografted with human U2932 cells assessed as change in body weight at 10 mg/kg, ip administered for 5 consecutive days in presence of CPA; format: organism-based; conditions: in vivo; procedure, shortened: as §5
# Homo sapiens [19] = species on record: Homo sapiens; assay: Binding affinity to c-myc G-quadruplex DNA in MYC translocation-positive and BCL2 amplification-positive human U2932 cells assessed as downregulation of MYC mRNA levels up to 3 uM after 24 hrs by qPCR method relative to control; procedure, shortened: as §3
# Homo sapiens [20] = species on record: Homo sapiens; assay: Stabilization of BCL2 i-motif promoter DNA in BCL2 and MYC translocation-positive human VAL cells assessed as potentiation of CPA-induced apoptosis by measuring increase in caspase-3 activity at 3 uM after 24 hrs in presence of NSC-338258 by AFC based fluorescence assay (reference value: 30%)
# U2932 [21] = assay: Potentiation of CPA-induced antitumor activity against human U2932 cells xenografted in SCID mouse assessed as tumor growth inhibition at 10 mg/kg, ip for 5 days cotreated with 7.5 mg/kg NSC-338258 measured on day 15 post first treatment (reference value: 44%); format: functional; procedure, shortened: as §4
# Homo sapiens [22] = species on record: Homo sapiens; assay: Binding affinity to BLC2 i-motif promoter DNA in human U2932 MYC translocation-positive and BCL2 amplification-positive cells assessed as downregulation of BCL2 protein levels at 1 to 3 uM after 24 hrs by Western blot analysis; procedure, shortened: as §1
smiles,measurement,setting,value
COc1ccc2c(c1)CN([C@@H](C)[C@H]1CC[C@H]3[C@@H]4CC[C@H]5C[C@@H](O)CC[C@]5(C)[C@H]4CC[C@]13C)CO2,Activity,Homo sapiens [1],100%
same,Activity,Homo sapiens [2],100%
same,Activity,Homo sapiens [3],Active
same,Activity,Mus musculus [4],Active
same,Activity,Homo sapiens [5],inactive
same,Activity,Homo sapiens [6],11 to 37%
same,TGI,U2932 [7],46%
same,Activity,U2932 [8],Active
same,Activity,HT,inactive
same,fold change (FC),Homo sapiens [9],1.7
same,Activity,Mus musculus [10],Non-Toxic
same,Activity,Homo sapiens [11],11 to 37%
same,TGI,U2932 [12],50%
same,Activity,Homo sapiens [13],inactive
same,Activity,Homo sapiens [14],11 to 37%
same,Activity,Homo sapiens [15],Active
same,Activity,Mus musculus [16],Active
same,Activity,U2932 [17],inactive
same,Activity,Mus musculus [18],Non-Toxic
same,Activity,Homo sapiens [19],inactive
same,Activity,Homo sapiens [20],100%
same,TGI,U2932 [21],37%
same,Activity,Homo sapiens [22],Active
